# Test results published in ChEMBL document CHEMBL1149450, “Synthesis and cytotoxic evaluation of new derivatives of the marine alkaloid variolin B” (2006).
# Key:
# Type in all cases: functional
# HeLa [1] = assay: Inhibition of growth against HeLa cells after 72 hrs exposure; settings: Homo sapiens
# In short: (§1)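 Human tumour cells seeded at 5 × 10^3 per well in RPMI and allowed to attach for 18 h in drug-free medium. Compounds added in DMSO:H2O (3:7) for 72 h of continuous exposure. Cells fixed with cold TCA (60 min, 4 °C), stained with 0.4% SRB in 1% acetic acid (10 min, RT), and bound dye solubilised in Tris. OD read at 490 nm. GI50 calculated from 100 × [(T − T0)/(C − T0)] = 50, using control, test and time-zero ODs.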
# DU-145 = assay: Inhibition of growth against DU145 cells after 72 hrs exposure; settings: Homo sapiens, DU-145, 72 h; in short: as §1
# PANC-1 = assay: Inhibition of growth against PANC1 cells after 72 hrs exposure; settings: Homo sapiens, PANC-1, 72 h; in short: as §1
# IGROV-1 [2] = assay: Inhibition of growth against IGROV-ET cells after 72 hrs exposure; settings: Homo sapiens, IGROV-1, 72 h; in short: as §1
# IGROV-1 [3] = assay: Inhibition of growth against IGROV cells after 72 hrs exposure; settings: Homo sapiens, IGROV-1, 72 h; in short: as §1
# HT-29 = assay: Inhibition of growth against HT29 cells after 72 hrs exposure; settings: Homo sapiens, HT-29, 72 h; in short: as §1
# SK-BR-3 = assay: Inhibition of growth against SKBR3 cells after 72 hrs exposure; settings: Homo sapiens, SK-BR-3, 72 h; in short: as §1
# SK-MEL-28 = assay: Inhibition of growth against MEL28 cells after 72 hrs exposure; settings: Homo sapiens, SK-MEL-28, 72 h; in short: as §1
# A549 = assay: Inhibition of growth against A549 cells after 72 hrs exposure; settings: Homo sapiens, A549, 72 h; in short: as §1
# HeLa [4] = assay: Inhibition of growth against HeLa-Apl cells after 72 hrs exposure; settings: Homo sapiens; in short: as §1
# K562 = assay: Inhibition of growth against K562 cells after 72 hrs exposure; settings: Homo sapiens, K562, 72 h; in short: as §1
# LoVo [5] = assay: Inhibition of growth against LoVo-Dox cells after 72 hrs exposure; settings: Homo sapiens; in short: as §1
# LNCaP = assay: Inhibition of growth against LnCAP cells after 72 hrs exposure; settings: Homo sapiens; in short: as §1
# LoVo [6] = assay: Inhibition of growth against LoVo cells after 72 hrs exposure; settings: Homo sapiens; in short: as §1
# SK-OV-3 = assay: Inhibition of growth against SKOV3 cells after 72 hrs exposure; settings: Homo sapiens, SK-OV-3, 72 h; in short: as §1
# HMEC = assay: Inhibition of growth against HMEC1 cells after 72 hrs exposure; settings: Homo sapiens; in short: as §1
Compound,GI50 (HeLa [1]),GI50 (DU-145),GI50 (PANC-1),GI50 (IGROV-1 [2]),GI50 (IGROV-1 [3]),GI50 (HT-29),GI50 (SK-BR-3),GI50 (SK-MEL-28),GI50 (A549),GI50 (HeLa [4]),GI50 (K562),GI50 (LoVo [5]),GI50 (LNCaP),GI50 (LoVo [6]),GI50 (SK-OV-3),GI50 (HMEC)
COc1ccnc2c1c(-c1ccnc(N)n1)c1cc(-c3ccnc(N)n3)nc(NCc3ccccc3)n12,3.03 µM,21 µM,19.9 µM,21 µM,21 µM,21 µM,8.24 µM,21 µM,21 µM,3.68 µM,21 µM,21 µM,18.6 µM,21 µM,–,–
Nc1nccc(-c2cc3cc4c(O)ccnc4n3c(NCc3ccccc3)n2)n1,–,26.1 µM,26.1 µM,12.9 µM,4.46 µM,25.1 µM,13.1 µM,24.4 µM,14.1 µM,–,26.1 µM,6.76 µM,12.9 µM,8.74 µM,19 µM,6.31 µM
CN(C)Cc1cnc2c(c1O)c(-c1ccnc(N)n1)c1cc(-c3ccnc(N)n3)nc(NCc3ccccc3)n12,4.52 µM,4.74 µM,17.7 µM,3.56 µM,4.03 µM,18.7 µM,2.79 µM,4.12 µM,18.7 µM,3.88 µM,4.78 µM,3.05 µM,9.13 µM,13.6 µM,–,–
Nc1nccc(-c2c3c(O)ccnc3n3c(N)nccc23)n1 [VARIOLIN B],–,0.89 µM,1.68 µM,1.28 µM,1.14 µM,2.85 µM,0.85 µM,1.2 µM,0.98 µM,–,1.55 µM,1.02 µM,0.05 µM,0.8 µM,1.21 µM,0.27 µM
COc1ccnc2c1c(-c1ccnc(N)n1)c1cc(C(=O)NCCN(C)C)nc(NCc3ccccc3)n12,–,2.38 µM,3.97 µM,2.05 µM,2.8 µM,3.44 µM,2.13 µM,4.42 µM,3.38 µM,–,3.36 µM,3.46 µM,2.37 µM,3.62 µM,0.72 µM,0.46 µM
COc1ccnc2c1cc1cc(-c3ccnc(N)n3)nc(NCc3ccccc3)n12,–,25.2 µM,25.2 µM,25.2 µM,15.1 µM,25.2 µM,25.2 µM,25.2 µM,25.2 µM,–,25.2 µM,11 µM,16 µM,14.4 µM,25.2 µM,15 µM
Nc1nccc(-c2cc3c(-c4ccnc(N)n4)c4c(O)ccnc4n3c(N)n2)n1,26.9 µM,26.9 µM,26.9 µM,26.9 µM,26.9 µM,26.9 µM,14.8 µM,26.9 µM,26.9 µM,26.9 µM,26.9 µM,26.9 µM,26.9 µM,26.9 µM,–,–
Nc1nccc(-c2cc3cc4c(O)ccnc4n3c(N)n2)n1 [7-ISOVARIOLIN B],6.14 µM,34.1 µM,21.8 µM,31.9 µM,27.9 µM,34.1 µM,31.9 µM,3.41 µM,34.1 µM,8.86 µM,9.24 µM,34.1 µM,5.28 µM,34.1 µM,–,–
Nc1nccc(-c2cc3c(-c4ccnc(N)n4)c4c(O)ccnc4n3c(NCc3ccccc3)n2)n1,–,21.7 µM,21.7 µM,9.9 µM,21.7 µM,21.7 µM,21.7 µM,21.7 µM,21.7 µM,–,21.7 µM,21.7 µM,21.7 µM,21.7 µM,21.7 µM,21.7 µM
